Here are results for one molecule from ChEMBL document CHEMBL4480390, “Cink4T, a quinazolinone-based dual inhibitor of Cdk4 and tubulin polymerization, identified via ligand-based virtual screening, for efficient anticancer therapy” (Eur J Med Chem, 2019).

The structures appear in SMILES notation. Active and inactive are the calls of the source. The rule behind the calls is not given here.

The target of assay [1] is Cyclin-dependent kinase 4/cyclin D1 (Homo sapiens) (UniProt P11802+P24385). In words: Inhibition of recombinant human N-terminal GST-tagged CDK4 (S4 to E303 residues)/Cyclin D1 (Q4 to I295 residues) expressed in sf9 cells at 10 uM using RBCTF as substrate measured after 1 hr by ADP-glo luminescence assay relative to control.
Assay [2] concerns the target Cyclin-dependent kinase 1/cyclin B1 (Homo sapiens, UniProt P06493). Kind of assay: Inhibition of recombinant human N-terminal GST/His6-tagged CDK1 (M1 to M297 residues)/CyclinB1 (M1 to V433 residues) expressed in Sf9 insect cells using RBCTF as substrate measured after 1 hr by ADP-glo luminescence assay.
For assay [3], the target named is CDK9/cyclin T1 (Homo sapiens, UniProt P50750). Kind of assay: Inhibition of N-terminal GST-HIS6 fusion protein tagged human full length CDK9 (M1 to F372 residues)/N-terminal HIS6-fused human Cyclin-T1 (M1 to K726 residues) expressed in Sf9 cells using RBCTF as substrate measured after 1 hr by ADP-glo luminescence assay.
Assay [4] deals with CDK6/cyclin D1 (Homo sapiens, UniProt Q00534). In words: Inhibition of CDK6/cyclin D1 (unknown origin) using RBER-CHKtide as substrate measured after 1 hr by ADP-glo luminescence assay. The assay is classed as protein-complex assay. The method in brief: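 ADP-Glo kinase assay with 200 ng Cdk-cyclin enzyme, ATP (125 µM in 2.5x mix) and 25 µg substrate (RBCTF or RBER-CHKtide, per Cdk). Buffer: Tris, MgCl2, BSA, DTT, MnCl2 cofactor, DMSO. Reaction 1 h at 21°C; ADP-Glo 40 min, then detection reagent 40 min. Luminescence read. IC50 by 4-parameter fit; three independent experiments.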

The target of assay [5] is T1, Cytochrome P450 1A1 (Homo sapiens, UniProt P04798).
T1 sequence (P04798 whole entry): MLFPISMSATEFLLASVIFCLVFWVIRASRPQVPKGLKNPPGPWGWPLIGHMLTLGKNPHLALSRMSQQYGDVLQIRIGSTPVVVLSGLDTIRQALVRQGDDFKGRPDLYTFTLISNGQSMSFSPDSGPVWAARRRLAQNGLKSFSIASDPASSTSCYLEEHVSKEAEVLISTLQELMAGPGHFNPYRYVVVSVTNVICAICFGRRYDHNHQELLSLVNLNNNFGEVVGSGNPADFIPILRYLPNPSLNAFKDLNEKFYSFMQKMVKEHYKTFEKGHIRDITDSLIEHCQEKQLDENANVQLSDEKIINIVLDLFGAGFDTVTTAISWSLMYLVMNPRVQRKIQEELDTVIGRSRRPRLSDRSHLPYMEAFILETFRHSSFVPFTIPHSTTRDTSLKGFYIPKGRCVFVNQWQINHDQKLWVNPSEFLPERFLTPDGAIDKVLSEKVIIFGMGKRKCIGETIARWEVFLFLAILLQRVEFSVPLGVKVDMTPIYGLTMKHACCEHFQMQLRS
Kind of assay: Inhibition of recombinant human CYP1A1 expressed in baker's yeast-derived microsomes using 7-ethoxyresorufin as substrate by fluorescence assay. The assay is classed as ADME.

In assay [6] the target is Tubulin (Sus scrofa) (UniProt P02554+P02550). Kind of assay: Inhibition of porcine tubulin polymerization incubated for 1 min by fluorescence based assay. The class given is protein assay. The method in brief:
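Compounds added from 10x stocks in duplicate and warmed at 37°C ≤1 min. Ice-cold tubulin pre-mix then added. Fluorescent reporter read at ex 360/em 460 nm for 60 min. Paclitaxel served as enhancer control, CaCl2 as inhibitor control.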

The subject of assay [7] is T47D. Kind of assay: Cell cycle arrest in human T47D cells assessed as ratio of G1 to S phase at 1.5 uM measured after 18 hrs by propidium iodide staining based flow cytometry (reference value: 2.65). The assay is classed as functional.
Assay [8] deals with T47D. Kind of assay: Cell cycle arrest in human T47D cells assessed as accumulation at sub-G1 phase at 1.5 uM measured after 18 hrs by propidium iodide staining based flow cytometry relative to control. The class given is functional.
In assay [9] the test system is T47D. Kind of assay: Cell cycle arrest in human T47D cells assessed as accumulation at G0/G1 phase at 0.75 uM treated 18 hrs post serum-starvation measured after 18 hrs in presence of fresh medium containing FBS by propidium iodide staining based flow cytometry (reference value: 60.3%). The assay is classed as functional.
For assay [10], the system named is T47D. Kind of assay: Cell cycle arrest in human T47D cells assessed as accumulation at sub-G1 phase at 1.5 uM treated 18 hrs post serum-starvation measured after 18 hrs in presence of fresh medium containing FBS by propidium iodide staining based flow cytometry relative to control. The class given is functional.
In assay [11] the test system is Calu-1. Kind of assay: Cell cycle arrest in human Calu1 cells assessed as increase in accumulation at S phase at 0.9 uM treated 18 hrs post serum-starvation measured after 18 hrs in presence of fresh medium containing FBS by propidium iodide staining based flow cytometry relative to control. The class given is functional.
Assay [12] concerns MDA-MB-468. In words: Cell cycle arrest in human MDA-MB-468 cells assessed as ratio of G1 to S phase at 22 uM measured after 18 hrs by propidium iodide staining based flow cytometry (reference value: 2.17). The assay is classed as functional.
For assay [13], the system named is MDA-MB-468. Kind of assay: Cell cycle arrest in human MDA-MB-468 cells assessed as accumulation at sub-G1 phase at 22 uM measured after 18 hrs by propidium iodide staining based flow cytometry relative to control. The assay is classed as functional.
The subject of assay [14] is A549. In words: Cell cycle arrest in human A549 cells assessed as ratio of G1 to S phase at 0.8 uM measured after 18 hrs by propidium iodide staining based flow cytometry (reference value: 2.7). The class given is functional.
Assay [15] has as its system A549. In words: Cell cycle arrest in human A549 cells assessed as accumulation at G0/G1 phase at 1.6 uM measured after 18 hrs by propidium iodide staining based flow cytometry (reference value: 58%). The assay is classed as functional.
Assay [16] has as its system A549. Kind of assay: Cell cycle arrest in human A549 cells assessed as accumulation at S phase at 0.8 uM measured after 18 hrs by propidium iodide staining based flow cytometry (reference value: 21%). The assay is classed as functional.
In assay [17] the test system is A549. In words: Cell cycle arrest in human A549 cells assessed as accumulation at G2/M phase at 0.8 uM measured after 18 hrs by propidium iodide staining based flow cytometry (reference value: 18%). The class given is functional.
Assay [18] has as its system A549. Kind of assay: Cell cycle arrest in human A549 cells assessed as accumulation at G2/M phase at 1.6 uM measured after 18 hrs by propidium iodide staining based flow cytometry (reference value: 18%). The class given is functional.
For assay [19], the system named is A549. In words: Up regulation of cyclin-B1 expression in human A549 cells at 0.8 to 1.6 uM measured after 18 hrs by Western blot analysis. The assay is classed as functional, cell-based.
Assay [20] concerns A549. Kind of assay: Cell cycle arrest in human A549 cells assessed as accumulation at S phase at 0.8 uM treated 32 hrs post mimosine addition measured after 18 hrs in presence of fresh medium by propidium iodide staining based flow cytometry (reference value: 23%). The class given is functional.
The subject of assay [21] is A549. Kind of assay: Cell cycle arrest in human A549 cells assessed as accumulation at G0/G1 phase at 1.6 uM treated 32 hrs post mimosine addition measured after 18 hrs in presence of fresh medium by propidium iodide staining based flow cytometry (reference value: 58%). The assay is classed as functional.
Assay [22] relates to A549. Kind of assay: Cell cycle arrest in human A549 cells assessed as accumulation at G2/M phase at 1.6 uM treated 32 hrs post mimosine addition measured after 18 hrs in presence of fresh medium by propidium iodide staining based flow cytometry (reference value: 14%). The assay is classed as functional.
Assay [23] has as its system MDA-MB-468. In words: cells. As to conditions: Homo sapiens, MDA-MB-468, 72 h.

For the molecule `O=C(COc1ccc(-c2nc3ccccc3c(=O)[nH]2)cc1)Nc1cccc(Cl)c1`, the values for the inhibition in [1] and in assay [6] were 95% and “Dose-dependent effect”, respectively. The IC50 in [2] is > 50 µM; in assay [3], > 100 µM; in assay [4], > 100 µM; in assay [5], > 5 µM. Also, the Ratio in assay [7] is given as 12; in assay [12], 3.15; in assay [14], 6.5. Besides, the Activity worked out at 20% in [8]; 77% in assay [9]; 18.6% in [10]; 0.7% in [11]; 0% in assay [13]; 12% in assay [15]. Further, the Activity amounted to 10% in assay [16]; 28% in [17]; 70% in [18]; 24% in [20]; 12% in [21]; 68% in [22]. Besides, the outcome in assay [19] was inactive. This molecule showed a half-maximal effective concentration (EC50) in [23] of 10.8 µM.
